Laboratory results from article PMC10951637 (iScience, 2024).

Experiments:
[1] = phase 2b, oral, adults with obesity; cited from earlier work
[2] = system: blood glucose of non-fasted db/db mice; assay: Hypoglycemic duration assay; assay type: in vivo, C57BL/6 db/db mice; settings: single s.c. dose 25 nmol/kg, 0 to 36 h, n = 5
Outline: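 Non-fasted male C57BL/6 db/db mice with free food and water were randomised into groups (n = 5). Each got one s.c. dose of 25 nmol/kg test compound, or PBS as control. Tail-blood glucose was read by glucometer at 0, 0.5, 1, 2, 4, 6, 8, 10, 24 and 36 h. […] Data are mean ± SD, one-way ANOVA with Tukey test.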

[3] = system: diabetic db/db mice; assay: Chronic efficacy study; assay type: in vivo; settings: for HbA1c value attenuated from baseline / body weight increase: 25 nmol/kg s.c. once daily for 4 weeks, n = 5; for reduction of AUC glucose 0–210 min, OGTT day 15: chronic study, 25 nmol/kg s.c. once daily, day 15, n = 5
[4] = cited from earlier work
[5] = phase III study (SURPASS-1), across all doses

Question: For `N#Cc1ccc(COc2cccc(C3CCN(Cc4nc5ccc(C(=O)O)cc5n4C[C@@H]4CCO4)CC3)n2)c(F)c1` [Danuglipron], which discontinuation rate [1] is on record?
Answer: greater than 50%

Question: What about the rate of diarrhea [1] of the same compound?
Answer: 25%

Question: What about the rate of nausea [1] of the same compound?
Answer: 73%

Question: And the rate of vomiting [1]?
Answer: 47%

Question: For exendin-4: GLP-1R mono-agonist, which “glucose AUC0–36h (in words)” value [2] is on record?
Answer: comparable to that of the PBS group

Question: And the “HbA1c value attenuated from baseline” value [3]?
Answer: approximately 15%

Question: What about the body weight increase [3] of the same compound?
Answer: ~6.9%

Question: And the “reduction of AUC glucose 0–210 min, OGTT day 15” value [3]?
Answer: ~18%

Question: For liraglutide, which “HbA1c value attenuated from baseline” value [3] is on record?
Answer: ~30%

Question: What about the body weight increase [3] of the same compound?
Answer: ~7.4%

Question: And the “reduction of AUC glucose 0–210 min, OGTT day 15” value [3]?
Answer: ~40%

Question: What does the source list for “tirzepatide: imbalanced GLP-1R/GIPR co-agonist, fatty diacid conjugated to K”?
Answer: weight loss ([4]; in T2D treatment and in obesity independent of diabetes): more than 20%; incidence of gastrointestinal disorders [4, 5]: 28–41%; study drug discontinuation [4, 5]: 3–7%
